Measured values taken from ChEMBL document CHEMBL1641600, “Novel bifunctional alkylating agents, 5,10-dihydropyrrolo[1,2-b]isoquinoline derivatives, synthesis and biological activity” (Bioorg Med Chem, 2011).

Columns and labels:
CCRF-CEM [1] = assay: Ratio of IC50 for Taxol-resistant human CCRF-CEM cells to IC50 for human CCRF-CEM cells
CCRF-CEM [2] = assay: Cytotoxicity against Taxol-resistant human CCRF-CEM cells after 72 hrs by XTT assay; assay type: functional, cell-based
In short: (§1)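 Leukemic CCRF-CEM and its Taxol- and vinblastine-resistant sublines exposed 72 h to six or seven drug concentrations. XTT with phenazine methosulfate added for 6 h at 37 °C; absorbance read at 450 and 630 nm. IC50 obtained from dose-effect data by the median-effect principle.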

CCRF-CEM [3] = assay: Cytotoxicity against human CCRF-CEM cells after 72 hrs by XTT assay; assay type: functional, cell-based
In short: as §1

CCRF-CEM [4] = assay: Cytotoxicity against vinblastine-resistant human CCRF-CEM cells after 72 hrs by XTT assay; assay type: functional, cell-based
In short: as §1

[5] = Cytotoxicity against human OECM1 cells after 72 hrs by Alamar blue assay; assay type: functional, cell-based; conditions: OECM1, 72 h
In short: (§2)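 H1299, PC3, OECM1 and U87 cells exposed 72 h to six or seven drug concentrations. Alamar blue added for 6 h at 37 °C; absorbance read at 570 and 600 nm. IC50 obtained from dose-effect data by the median-effect principle.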

MX1 = assay: Cytotoxicity against human MX1 cells after 72 hrs by SRB assay; assay type: functional, cell-based; conditions: MX1, 72 h
In short: (§3)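 MX-1 breast and HCT-116 colon carcinoma cells exposed 72 h to six or seven drug concentrations. Growth measured by SRB assay with microplate absorbance. IC50 obtained from dose-effect data by the median-effect principle.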

PC-3 = assay: Cytotoxicity against human PC3 cells after 72 hrs by Alamar blue assay; assay type: functional, cell-based; conditions: PC-3, 72 h
In short: as §2

[6] = Cytotoxicity against human U87 cells after 72 hrs by Alamar blue assay; assay type: functional, cell-based, U-87MG ATCC; conditions: U-87 MG
In short: as §2

HCT-116 = assay: Cytotoxicity against human HCT116 cells after 72 hrs by SRB assay; assay type: functional, cell-based; conditions: HCT-116, 72 h
In short: as §3

[7] = Cytotoxicity against human H1299 cells after 72 hrs by Alamar blue assay; assay type: functional, cell-based; conditions: NCI-H1299, 72 h
In short: as §2

CC(=O)O[C@H]1C(=O)[C@@]2(C)[C@H]([C@H](OC(=O)c3ccccc3)[C@]3(O)C[C@H](OC(=O)[C@H](O)[C@@H](NC(=O)c4ccccc4)c4ccccc4)C(C)=C1C3(C)C)[C@]1(OC(C)=O)CO[C@@H]1C[C@@H]2O [PACLITAXEL]
Ratio IC50 (CCRF-CEM [1]): 330

COc1cc(-c2c(CO)c(CO)c3n2Cc2ccccc2C3)cc(OC)c1OC
IC50 (CCRF-CEM [2]): 2.88 µM
Ratio IC50 (CCRF-CEM [1]): 1.45
IC50 (CCRF-CEM [3]): 1.97 µM
IC50 (CCRF-CEM [4]): 2.78 µM

CCNC(=O)OCc1c(COC(=O)NCC)c(-c2cc(OC)c(OC)c(OC)c2)n2c1Cc1ccccc1C2
IC50 (CCRF-CEM [2]): 2.14 µM
Ratio IC50 (CCRF-CEM [1]): 1.52
IC50 (CCRF-CEM [3]): 1.41 µM
IC50 (CCRF-CEM [4]): 3.13 µM

CCNC(=O)OCc1c(COC(=O)NCC)c(-c2ccc(Cl)cc2)n2c1Cc1ccccc1C2
IC50 [5]: 25.3 µM
IC50 (MX1): 1.69 µM
IC50 (CCRF-CEM [2]): 0.35 µM
Ratio IC50 (CCRF-CEM [1]): 0.59
IC50 (PC-3): 11 µM
IC50 [6]: 33.6 µM
IC50 (CCRF-CEM [3]): 0.59 µM
IC50 (CCRF-CEM [4]): 0.57 µM
IC50 (HCT-116): 0.62 µM
IC50 [7]: 37.2 µM

COc1ccc(-c2c(CO)c(CO)c3n2Cc2ccccc2C3)cc1OC
IC50 (CCRF-CEM [2]): 0.76 µM
Ratio IC50 (CCRF-CEM [1]): 0.69
IC50 (CCRF-CEM [3]): 1.1 µM
IC50 (CCRF-CEM [4]): 0.62 µM

CCNC(=O)OCc1c(COC(=O)NCC)c(-c2ccc(Cl)c(Cl)c2)n2c1Cc1ccccc1C2
IC50 (CCRF-CEM [2]): 0.9 µM
Ratio IC50 (CCRF-CEM [1]): 0.38
IC50 (CCRF-CEM [3]): 2.37 µM
IC50 (CCRF-CEM [4]): 1.19 µM

OCc1c(CO)c(-c2ccccc2)n2c1Cc1ccccc1C2
IC50 (CCRF-CEM [2]): 0.5 µM
Ratio IC50 (CCRF-CEM [1]): 0.99
IC50 (CCRF-CEM [3]): 0.51 µM
IC50 (CCRF-CEM [4]): 0.29 µM

COc1cc(-c2c(COC(=O)NC(C)C)c(COC(=O)NC(C)C)c3n2Cc2ccccc2C3)cc(OC)c1OC
IC50 (CCRF-CEM [2]): 1.2 µM
Ratio IC50 (CCRF-CEM [1]): 1.35
IC50 (CCRF-CEM [3]): 0.89 µM
IC50 (CCRF-CEM [4]): 1.42 µM

CC(C)NC(=O)OCc1c(COC(=O)NC(C)C)c(-c2ccc(Cl)c(Cl)c2)n2c1Cc1ccccc1C2
IC50 (CCRF-CEM [2]): 2.47 µM
Ratio IC50 (CCRF-CEM [1]): 0.69
IC50 (CCRF-CEM [3]): 3.55 µM
IC50 (CCRF-CEM [4]): 1.35 µM

CCNC(=O)OCc1c(COC(=O)NCC)c2n(c1C)Cc1ccccc1C2
IC50 [5]: 11.3 µM
IC50 (MX1): 2.27 µM
IC50 (CCRF-CEM [2]): 0.11 µM
Ratio IC50 (CCRF-CEM [1]): 0.48
IC50 (PC-3): 15.5 µM
IC50 [6]: 13.9 µM
IC50 (CCRF-CEM [3]): 0.24 µM
IC50 (CCRF-CEM [4]): 0.12 µM
IC50 (HCT-116): 0.9 µM
IC50 [7]: 19.4 µM

Cc1c(COC(=O)NC(C)C)c(COC(=O)NC(C)C)c2n1Cc1ccccc1C2
IC50 [5]: 11.8 µM
IC50 (MX1): 1.28 µM
IC50 (CCRF-CEM [2]): 0.23 µM
Ratio IC50 (CCRF-CEM [1]): 0.84
IC50 (PC-3): 16.9 µM
IC50 [6]: 26.6 µM
IC50 (CCRF-CEM [3]): 0.27 µM
IC50 (CCRF-CEM [4]): 0.14 µM
IC50 (HCT-116): 1.38 µM
IC50 [7]: 9.77 µM

CC(C)NC(=O)OCc1c(COC(=O)NC(C)C)c(-c2ccc(Cl)cc2)n2c1Cc1ccccc1C2
IC50 [5]: 26.1 µM
IC50 (MX1): 1.7 µM
IC50 (CCRF-CEM [2]): 0.63 µM
Ratio IC50 (CCRF-CEM [1]): 1.16
IC50 (PC-3): 9.97 µM
IC50 [6]: 22.7 µM
IC50 (CCRF-CEM [3]): 0.54 µM
IC50 (CCRF-CEM [4]): 0.57 µM
IC50 (HCT-116): 0.69 µM
IC50 [7]: 25.2 µM

CNC(=O)OCc1c(COC(=O)NC)c(-c2ccc(Cl)cc2)n2c1Cc1ccccc1C2
IC50 (MX1): 1.18 µM
IC50 (CCRF-CEM [2]): 0.22 µM
Ratio IC50 (CCRF-CEM [1]): 1.18
IC50 (CCRF-CEM [3]): 0.19 µM
IC50 (CCRF-CEM [4]): 0.16 µM
IC50 (HCT-116): 0.04 µM

CCNC(=O)OCc1c(COC(=O)NCC)c2n(c1CC)Cc1ccccc1C2
IC50 (CCRF-CEM [2]): 0.21 µM
Ratio IC50 (CCRF-CEM [1]): 0.48
IC50 (CCRF-CEM [3]): 0.44 µM
IC50 (CCRF-CEM [4]): 0.24 µM

CCNC(=O)OCc1c(COC(=O)NCC)c(-c2ccccc2)n2c1Cc1ccccc1C2
IC50 (CCRF-CEM [2]): 0.26 µM
Ratio IC50 (CCRF-CEM [1]): 1.01
IC50 (CCRF-CEM [3]): 0.26 µM
IC50 (CCRF-CEM [4]): 0.23 µM

CC(C)NC(=O)OCc1c(COC(=O)NC(C)C)c(-c2ccc(F)c(F)c2)n2c1Cc1ccccc1C2
IC50 (CCRF-CEM [2]): 0.78 µM
Ratio IC50 (CCRF-CEM [1]): 0.58
IC50 (CCRF-CEM [3]): 1.33 µM
IC50 (CCRF-CEM [4]): 0.61 µM

COc1ccc(-c2c(COC(=O)NC(C)C)c(COC(=O)NC(C)C)c3n2Cc2ccccc2C3)cc1
IC50 [5]: 8.83 µM
IC50 (MX1): 0.98 µM
IC50 (CCRF-CEM [2]): 0.19 µM
Ratio IC50 (CCRF-CEM [1]): 0.56
IC50 (PC-3): 6.79 µM
IC50 [6]: 21 µM
IC50 (CCRF-CEM [3]): 0.34 µM
IC50 (CCRF-CEM [4]): 0.16 µM
IC50 (HCT-116): 0.97 µM
IC50 [7]: 13.2 µM
